For 33 compounds, CC50 and EC50 results are on record in ChEMBL document CHEMBL1156168, “Eastern extension of azoles as non-nucleoside inhibitors of HIV-1 reverse transcriptase; cyano group alternatives” (Bioorg Med Chem Lett, 2010).

pEC50: −log10 of the molar value.

Data set [1] in a line: (§1) Cytotoxicity against human MT2 cells by MTT assay. Type of data set: cell-based. As to conditions: MT2 cells.
Data set [2] concerns MT2. Described as §1. The class given is cell-based. The settings on record: mt2.
For data set [3], the system named is Human immunodeficiency virus 1. As to the kind of experiment: Antiviral activity against HIV1 3B infected in human MT2 cells assessed as inhibition of virus replication by MTT assay. The settings on record: Human immunodeficiency virus 1, 3B. The class given is functional, organism-based. A digest of the protocol: (§2)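 HIV-1 (IIIB or RT-variant strain) infection of human MT-2 T-cells. Protection of the infected cells was read out by the MTT colorimetric method.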

The test system of data set [4] is MT2. In words: Cytotoxicity against human MT2 cells infected with HIV1 harboring reverse transcriptase Y181C mutation by MTT assay. The class given is cell-based.
Data set [5] has as its system MT2. As to the kind of experiment: Cytotoxicity against human MT2 cells infected with HIV1 harboring reverse transcriptase K103N/Y181C mutation by MTT assay. The class given is cell-based.
Data set [6] concerns Human immunodeficiency virus 1. As to the kind of experiment: Antiviral activity against HIV1 reverse transcriptase Y181C mutant infected in human MT2 cells assessed as inhibition of viral replication by MTT assay. Type of data set: functional, organism-based. As to conditions: Human immunodeficiency virus 1, MT2. Put shortly:
as §2

The test system of data set [7] is Human immunodeficiency virus 1. As to the kind of experiment: Antiviral activity against HIV1 reverse transcriptase K103N/Y181C double mutant infected in human MT2 cells assessed as inhibition of viral replication by MTT assay. Type of data set: functional, organism-based. The settings on record: Human immunodeficiency virus 1, MT2. Put shortly: as §2

Take `Cc1ccnc2c1NC(=O)c1cccnc1N2C1CC1` [NEVIRAPINE]: the CC50 in data set [1] is above 100 µM.

Compound `Clc1cccc(Cl)c1Cc1nnc(Nc2ccc(COCc3cccnc3)cc2)o1` came in with a CC50 in data set [2] of 81 µM. In addition, in data set [3], the pEC50 was 5.34.

Take `O=C1Nc2ccc(Cl)cc2[C@@](C#CC2CC2)(C(F)(F)F)O1` [EFAVIRENZ]: the CC50 in data set [2], in data set [4] and in data set [5] was above 0.1 µM throughout.

With `Fc1cccc(F)c1Cc1cnc(Nc2ccc(Oc3cccnc3)c(Cl)c2)o1`, the pEC50 was 5.49 in data set [6] and 5.35 in data set [7].

Regarding `COCc1ccc(Nc2nnc(Cc3c(Cl)cccc3Cl)o2)cc1`, the CC50 in data set [2] is 100 µM. Further, in data set [3], the pEC50 was 5.37.

In the case of `Cc1cn([C@H]2C=C[C@@H](CO)O2)c(=O)[nH]c1=O` [STAVUDINE], the pEC50 in data set [6] was 6.15; in data set [3], 5.85; in data set [7] it was 6.30.

`Clc1cccc(Cl)c1Cc1nnc(Nc2ccc(COCc3ccccc3)cc2)o1` had a CC50 in data set [2] of 84 µM.

In the case of `Clc1cccc(Cl)c1Cc1nnc(Nc2ccc(COCc3ccoc3)cc2)o1`, in data set [2], half-maximal cytotoxicity (CC50) was put at 21 µM.

`Fc1cccc(F)c1Cc1cnc(Nc2ccc(CCOc3ccncc3)cc2)o1` registered a CC50 in data set [2] of 11 µM. Further, the pEC50 in data set [3] was 5.96.

`Clc1cccc(Cl)c1Cc1nnc(Nc2ccc(COCc3ccncc3)cc2)o1` returned a half-maximal cytotoxic concentration (CC50) in data set [2] of 81 µM. For the same compound, the pEC50 in data set [3] was 5.80.

`Fc1cccc(F)c1Cc1cnc(Nc2ccc(COc3ccncc3)cc2)o1`: the CC50 in data set [2] is above 100 µM. Also, the pEC50 in data set [3] is 6.40.

On to `Cc1cc(C#N)cc(C)c1Oc1nc(Nc2ccc(C#N)cc2)nc(N)c1Br` [ETRAVIRINE], for which the pEC50 in data set [6] was 7.96. Further, the CC50 in data set [2], in data set [4] and in data set [5] was above 0.1 µM in each case.

`Clc1cccc(Cl)c1Cc1nnc(Nc2ccc(COCc3ccccn3)cc2)o1` gave a CC50 in data set [2] above 100 µM. For the same compound, the pEC50 in data set [3] was 5.30.

For `Fc1cccc(F)c1Cc1cnc(Nc2ccc(Oc3cccnc3)c(Br)c2)o1`, the CC50 in data set [2] is 7.5 µM. Further, the negative logarithm of the EC50 (pEC50) in data set [3] is 7.47.

Regarding `Fc1cccc(F)c1Cc1cnc(Nc2ccc(Oc3cccnc3)cc2)o1`, the CC50 in data set [2] was found to be 22 µM. Further, the pEC50 in data set [3] was 6.51.

As to `Clc1cccc(Cl)c1Cc1nnc(Nc2ccc(COCc3ccsc3)cc2)o1`, in data set [2], the CC50 was above 100 µM.

In the case of `OCCc1ccc(Nc2ncc(Cc3c(F)cccc3F)o2)cc1`, the CC50 in data set [2] turned out to be 35 µM. Besides, the pEC50 in data set [3] is 5.57.

As for `COCc1ccc(Nc2ncc(Cc3c(F)cccc3F)o2)cc1`, the cytotoxic concentration (CC50) in data set [2] came out at 32 µM. In data set [3], the pEC50 is 5.68.

As to `[O-][n+]1ccc(OCc2ccc(Nc3ncc(Cc4c(F)cccc4F)o3)cc2Cl)cc1`, the figures for the CC50 in data set [2], in data set [4] and in data set [5] were 1.7 µM, 2.7 µM and 2.1 µM, respectively. Also, the pEC50 in data set [3] is 7.96.

The compound `O=c1ccn(CCOc2ccc(Nc3ncc(Cc4c(F)cccc4F)o3)cc2)c(=O)[nH]1` gave a CC50 in data set [2] of 73 µM. Moreover, the pEC50 in data set [3] is 4.60.

Turning to `Fc1cccc(F)c1Cc1cnc(Nc2ccc(Oc3ccncc3)c(Cl)c2)o1`, the pEC50 in data set [6] was 5.64; in data set [3], 6.92; in data set [7] it was 5.14. The CC50 in data set [2] amounted to 21 µM; in data set [4], 17 µM; in data set [5] it was 17 µM.

Take `COCc1ccc(Nc2ncc(Cc3c(Cl)cccc3Cl)o2)cc1`: half-maximal cytotoxicity in data set [2] (CC50) was put at 8.1 µM. Moreover, in data set [3], the pEC50 was 5.92.

Take `N#Cc1ccc(Nc2ncc(Cc3c(F)cccc3F)o2)cc1Cl`: the pEC50 in data set [3] is 8.22.

Turning to `Fc1cccc(F)c1Cc1cnc(Nc2ccc(-c3cccnc3)c(Cl)c2)o1`, the pEC50 was 5.22 in data set [6] and 7.14 in data set [3]. Besides, the CC50 in data set [2] amounted to 8.9 µM; in data set [4], 15 µM; in data set [5], 12.5 µM.

`OCc1ccc(Nc2ncc(Cc3c(F)cccc3F)o2)cc1` gave a CC50 in data set [2] above 100 µM. Also, in data set [3], the negative-log EC50 (pEC50) was 5.42.

In turn, `Fc1cccc(F)c1Cc1cnc(Nc2ccc(COCc3ccco3)cc2)o1` gave a CC50 in data set [2] of 31 µM. In addition, the pEC50 in data set [3] was 5.80.

Regarding `OCc1ccc(Nc2ncc(Cc3c(F)cccc3F)o2)cc1Cl`, the CC50 in data set [2] was found to be 90 µM. The pEC50 in data set [3] was 6.59.

With `Clc1cccc(Cl)c1Cc1nnc(Nc2ccc(COCc3ccco3)cc2)o1`, in data set [2], half-maximal cytotoxicity (CC50) was put at 12 µM. Further, the pEC50 in data set [3] is 5.55.

As for `Fc1cccc(F)c1Cc1cnc(Nc2ccc(-c3ccncc3)c(Cl)c2)o1`, the pEC50 was 5.42 in data set [6], 6.85 in data set [3] and 5.25 in data set [7]. The CC50 amounted to 9.3 µM in data set [2], 11 µM in data set [4] and 9.1 µM in data set [5].

The compound `Fc1cccc(F)c1Cc1cnc(Nc2ccc(COc3ccncc3)c(Cl)c2)o1` gave a half-maximal cytotoxic concentration (CC50) in data set [2] of 3.8 µM. Moreover, the pEC50 in data set [3] is 7.52.

`O=c1ncccn1SCCc1ccc(Nc2ncc(Cc3c(F)cccc3F)o2)cc1` showed a CC50 in data set [2] above 100 µM. For the same compound, the pEC50 in data set [3] is 4.89.

Regarding `Fc1cccc(F)c1Cc1cnc(Nc2ccc(Oc3ccncc3)cc2)o1`, the pEC50 is 5.30 in data set [6], 6.72 in data set [3] and 4.92 in data set [7]. The CC50 in data set [2] is 21 µM; in data set [4] it was 17 µM; in data set [5], 17 µM.

`CSCc1ccc(Nc2ncc(Cc3c(F)cccc3F)o2)cc1` displayed a cytotoxic concentration (CC50) in data set [2] above 100 µM. Besides, the pEC50 in data set [3] was 5.92.
